# Experimental data of several laboratories.
# Compare with care: the assays were run in different laboratories.
# Target: Mitogen-activated protein kinase kinase kinase 3 (MAP3K3, Homo sapiens, UniProt Q99759)
# One construct used (Q99759 1-626): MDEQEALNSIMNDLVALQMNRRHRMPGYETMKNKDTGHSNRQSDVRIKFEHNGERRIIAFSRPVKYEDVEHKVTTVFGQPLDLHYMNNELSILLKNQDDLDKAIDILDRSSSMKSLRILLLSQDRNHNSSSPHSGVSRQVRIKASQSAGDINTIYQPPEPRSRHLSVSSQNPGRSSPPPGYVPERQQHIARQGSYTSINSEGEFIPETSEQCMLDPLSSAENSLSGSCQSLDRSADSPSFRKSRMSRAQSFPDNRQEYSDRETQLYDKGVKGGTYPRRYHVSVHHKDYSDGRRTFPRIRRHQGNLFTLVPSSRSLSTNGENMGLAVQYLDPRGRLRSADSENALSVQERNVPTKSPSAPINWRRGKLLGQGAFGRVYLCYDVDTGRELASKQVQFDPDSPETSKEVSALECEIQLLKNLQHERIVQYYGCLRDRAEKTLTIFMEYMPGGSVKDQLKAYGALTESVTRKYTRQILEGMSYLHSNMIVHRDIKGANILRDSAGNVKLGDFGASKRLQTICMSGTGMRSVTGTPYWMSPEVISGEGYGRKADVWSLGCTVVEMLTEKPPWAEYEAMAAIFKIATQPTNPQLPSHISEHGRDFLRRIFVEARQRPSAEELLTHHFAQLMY
SMILES,test,conditions,remaining binding [%]
c1cncc(-c2cccc(Nc3nccc(NC4CCCCC4)n3)c2)c1,"binding, competition with immobilised ligand",10 µM,41
O=C(Nc1cccnn1)N1CC(C/C=C/c2cncc(Oc3ccc(C(F)(F)F)cn3)n2)C1,"cell-free assay, competition with immobilised ligand",1 µM,79
CN(c1nccc(-c2cnn3ncccc23)n1)C1CC1,binding,1 µM,100
FC(F)(F)Oc1cccc(-c2cnc3ccc(-c4ccncc4)nn23)c1,"cell-free assay, competition with immobilised ligand",5 µM,51
O=C(NCCCN1CCOCC1)c1ccc(Nc2nccc(-c3cc4ccccc4s3)n2)cc1,"binding, competition with immobilised ligand",1 µM,65
CN1CCN(c2cnc3c(C4CCN(C(=O)c5ccc(OC(F)(F)F)cc5N)CC4)ncnc3c2)CC1,"cell-free assay, competition with immobilised ligand",1 µM,94
Cc1cnn2ncc(-c3ccnc(N(C)C)n3)c2c1,binding,1 µM,47
O=C(c1ccc(Nc2nccc(-c3cc4ccccc4s3)n2)cc1)N1CCC(N2CCCC2)CC1,"binding, competition with immobilised ligand",1 µM,61
CN(C)c1ncc(F)c(-c2cnn3ncccc23)n1,binding,1 µM,90
C[C@@H](c1cccc(C#N)c1)n1cc(Cl)cc(C(N)=O)c1=N,"cell-free assay, competition with immobilised ligand",1 µM,95
COc1cnc(Nc2cccc(S(N)(=O)=O)c2)nc1N1CCN(c2ccccc2)CC1,"binding, competition with immobilised ligand",1 µM,82
COc1ccnn2ncc(-c3ccnc(N(C)C)n3)c12,binding,1 µM,72
CC(=O)Nc1c(C(C)=O)c(=O)n(C)c2nc(-c3ccc(Cl)cc3Cl)c(-c3ccc(Cl)cc3)cc12,"cell-free assay, competition with immobilised ligand",1 µM,100
N[C@H]1CCN(c2nccc(-c3cnn4ncccc34)n2)C1,binding,1 µM,100
Cc1cnc(Nc2ccc(C(=O)N3CCC(N4CCCC4)CC3)cc2)nc1-c1cc2ccccc2s1,"binding, competition with immobilised ligand",1 µM,19
C[C@@H]1CCN(c2nccc(-c3cnn4ncccc34)n2)C1,binding,1 µM,80
Cc1cc(NC(=O)c2cccc(S(F)(F)(F)(F)F)c2)cc(-n2ccn3nc(-c4cccnc4)cc23)c1,"cell-free assay, competition with immobilised ligand",1 µM,87.9
C[C@@H](c1ccc(-n2cnc3c(N)ncnc32)cc1)N1CCc2nn(C)c(Cc3ccccc3)c2C1=O,"binding, competition with immobilised ligand",0.1 µM,79
Nc1c(C(=O)NCc2ccc(C(=O)NCCCC3CCCCC3)cc2)cnn1-c1ccccc1,"cell-free assay, competition with immobilised ligand",0.1 µM,100
O=C(Nc1c[nH]nc1C(=O)NC1CCNCC1)c1cc(F)cc(F)c1,"binding, competition with immobilised ligand",1 µM,89
F[C@@H]1CCN(c2nccc(-c3cnn4ncccc34)n2)C1,binding,1 µM,100
O=C(N1CCS(=O)(=O)CC1)N1C[C@H](c2ccc(OC(F)(F)F)cc2)C[C@H](c2nc(C3CC3)no2)C1,"cell-free assay, competition with immobilised ligand",1 µM,100
